Laboratory results as given in ChEMBL document CHEMBL1138273, “Design, synthesis, and characterization of new iron chelators with anti-proliferative activity: structure-activity relationships of novel thiohydrazone analogues” (J Med Chem, 2007).

Experiments:
[1] = test system: SK-N-MC; assay: Antiproliferative activity against human SK-N-MC cells by MTT assay; type: functional, cell-based
Summary of the method: (§1)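 MTT colour formation, shown to be directly proportional to viable cell number counted by Trypan blue, was used to read growth of SK-N-MC neuroepithelioma or mortal MRC-5 fibroblast cells. IC50 values are given as mean ± SD of 3 experiments.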

[2] = test system: MRC5; assay: Antiproliferative activity against human MRC5 cells by MTT assay; type: cell-based; summary of the method: as §1
[3] = test system: SK-N-MC; assay: Effect on iron efflux in human SK-N-MC cells assessed as cellular iron release; type: functional; design: concentration or dose not given beside the values
Summary of the method: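 SK-N-MC cells were prelabeled with 59Fe-transferrin (0.75 µM) for 3 h at 37 °C, washed four times with ice-cold PBS, then incubated with chelator (50 µM). Overlying medium was separated from cells, and released versus retained 59Fe was gamma-counted in supernatant and cell pellet. Mean ± SD of 3 experiments, 3 determinations each.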

[4] = test system: SK-N-MC; assay: Inhibition of cellular iron uptake from 59Fe]transferrin in human SK-N-MC cells at 50 uM relative to control; type: functional; conditions: values are per cent of control
Summary of the method: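 Cells were co-incubated for 3 h at 37 °C with 59Fe-transferrin (0.75 µM) plus chelator (50 µM), then washed four times in ice-cold PBS. Pronase (1 mg/mL, 30 min, 4 °C) stripped membrane-bound 59Fe, and the Pronase-insensitive fraction was counted as internalized. Values are % of control, mean ± SD of 3 experiments with 3 determinations each.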

SMILES | IC50 [1] | IC50 [2] | Activity [3] | response, % of control at 50 µM [4]
O=C(N/N=C(/c1ccccc1)c1ccccn1)c1ccccc1 | 1470 nM | – | – | –
O=C(NN=C(c1ccccn1)c1ccccn1)c1ccccc1 | 1240 nM | – | – | –
Oc1ccc2ccccc2c1/C=N/NC(=S)c1ccccc1 | 2530 nM | 3890 nM | 37% | 20%
CC(=O)N(O)CCCCCNC(=O)CCC(=O)N(O)CCCCCNC(=O)CCC(=O)N(O)CCCCCN [DEFEROXAMINE] | 14200 nM | – | 17% | –
Cc1ncc(CO)c(/C=N/NC(=O)c2ccccc2)c1O [PYRIDOXAL BENZOYL HYDRAZONE] | 31800 nM | – | – | –
Cc1ncc(CO)c(/C=N/NC(=O)c2ccncc2)c1O [PYRIDOXAL ISONICOTINOYL HYDRAZONE] | – | – | 44% | –
Cc1ncc(CO)c(/C=N/NC(=S)c2ccccc2)c1O [PYRIDOXAL THIOBENZOYL HYDRAZONE] | 58200 nM | > 80000 nM | – | –
O=C(N/N=C/c1ccccc1O)c1ccccc1 [SALICYLALDEHYDE BENZOYL HYDRAZONE] | 3230 nM | – | – | –
Oc1ccccc1/C=N/NC(=S)c1ccccc1 [SALICYLALDEHYDE THIOBENZOYL HYDRAZONE] | 24500 nM | 57000 nM | 37% | 20%

Continued by falling IC50 [1], values first:

IC50 [1] | SMILES | IC50 [2] | Activity [3] | response, % of control at 50 µM [4]
990 nM | O=C(N/N=C/c1c(O)ccc2ccccc12)c1ccccc1 | – | – | –
590 nM | O=C(N/N=C/c1c(O)ccc2ccccc12)c1ccncc1 | – | 44% | –
540 nM | NC(=S)N/N=C/c1ncccc1N [TRIAPINE] | – | – | –
12 nM | S=C(NN=C(c1ccccn1)c1ccccn1)c1ccccc1 | 750 nM | 37% | 20%
11 nM | S=C(N/N=C(/c1ccccc1)c1ccccn1)c1ccccc1 | 530 nM | – | –
2 nM | CN(C)C(=S)NN=C(c1ccccn1)c1ccccn1 | – | 44% | –
